Results published in ChEMBL document CHEMBL1140925, “Nuclear factor-kappaB mediated inhibition of cytokine production by imidazoline scaffolds” (J Med Chem, 2009).
Active and inactive are the calls of the source. No cut-off for these calls is given here.

How the values were obtained:
[1] = (§1) Inhibition of TNF-alpha-induced NF-kappaB-mediated transcription expressed in human HeLa cells preincubated for 30 mins before addition of TNFalpha measured after 8 hrs by luciferase reporter gene assay; assay type: cell-based
How it was run: (§2)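 HeLa/NF-κB-luc cells (5.0 × 10⁵ cells/mL) were grown 24 h, then switched to serum-free DMEM. They were pretreated 30 min at 37 °C with 0.05–20 µM imidazoline (1% DMSO vehicle), then stimulated with 25 ng/mL TNF-α for 8 h. Steady-Glo luminescence was normalized to TNF-α activation, and EC50 was taken from a variable-slope sigmoidal fit. Values are the mean of two independent experiments.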

[2] = test system: HeLa; experiment: as §1; assay type: cell-based; how it was run: as §2
[3] = test system: HeLa; experiment: Induction of NF-kappaB-mediated transcription expressed in human HeLa cells at 20 uM by luciferase reporter gene assay; assay type: cell-based
How it was run: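 Stably integrated NF-κB-luc HeLa cells, hygromycin-selected, were exposed to 20 µM imidazoline without TNF-α activation. Firefly luciferase was read after 8 h, and signal was normalized to the TNF-α activation control.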

[4] = test system: Blood; experiment: Antiinflammatory activity in human whole blood assessed as inhibition of IL-1-beta-induced TNFalpha production preincubated 2 hrs before addition of IL1-beta measured after 18 hrs by ELISA; assay type: functional, tissue-based
How it was run: (§3)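 Human blood from donors with white count in the normal range, diluted 1:10 in RPMI-1640 with 10% FBS, penicillin and streptomycin. Aliquots were preincubated with vehicle (0.1% DMSO final) or compound at 10, 3, 1, 0.3 or 0.1 µM final for 2 h at 37 °C, 5% CO2. IL-1β (200 U/mL) was then added for 18 h, and plasma was collected and frozen. Cytokine was measured by ELISA.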

[5] = test system: Blood; experiment: Antiinflammatory activity in human whole blood assessed as inhibition of IL-1-beta-induced IL6 production preincubated 2 hrs before addition of IL1-beta measured after 18 hrs by ELISA; assay type: functional, tissue-based; how it was run: as §3
[6] = test system: HeLa; experiment: Inhibition of TNF-alpha-induced NF-kappaB-mediated transcription expressed in human HeLa cells co-transfected with renilla luciferase-TK gene preincubated for 30 mins before TNFalpha challenge measured after 8 hrs by dual-glo luciferase reporter gene assay; assay type: cell-based
How it was run: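 HeLa cells were transiently cotransfected (lipofectamine 2000, 5–6 h) with 6×κB pNF-κB-luc and the pRL-TK Renilla control, then grown 24 h. They were pretreated 30 min with 0.312–20 µM (1% DMSO vehicle), then stimulated with 25 ng/mL TNF-α for 8 h at 37 °C. Dual-Glo firefly signal was normalized to Renilla luminescence.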

| EC50 [1] [µM] | IC50 [4] [µM] | IC50 [5] [µM] | IC50 ([4]; Homo sapiens, Blood) [µM] | IC50 ([5]; Homo sapiens, Blood) [µM] | SMILES | Activity [2] | logEC50 [2] | Activity [3] | Activity [4] | Activity [5] | logIC50 [4] | logIC50 [5] | logEC50 [6] |
| --- | --- | --- | --- | --- | --- | --- | --- | --- | --- | --- | --- | --- | --- |
| 27.7 |  |  |  |  | c1ccc(Cn2c(-c3ccccc3)nc(-c3ccccc3)c2-c2ccccc2)cc1 | Dose-dependent effect | 1.44 | inactive | Dose-dependent effect | Dose-dependent effect |  |  |  |
| 1.6 | 0.6 | 0.2 |  |  | CCOC(=O)[C@]1(c2ccccc2)N=C(c2ccccc2)N(Cc2ccccc2)[C@@H]1c1ccccc1 [listing 1 of 2 here] |  |  |  |  |  |  |  |  |
| 2.9 |  |  | 0.7 | 0.583 | CCOC(=O)[C@@]1(c2ccccc2)N=C(c2ccccc2)N(Cc2ccccc2)[C@H]1c1ccccc1 | Dose-dependent effect | 0.469 | inactive | Dose-dependent effect | Dose-dependent effect |  |  |  |
|  |  |  |  |  | CCOC(=O)[C@]1(c2ccccc2)N=C(c2ccccc2)N(Cc2ccccc2)[C@@H]1c1ccccc1 [listing 2 of 2 here] | Dose-dependent effect | 0.209 | inactive | Dose-dependent effect | Dose-dependent effect |  |  |  |
| > 20 |  |  |  | > 20 | OC[C@]1(c2ccccc2)N=C(c2ccccc2)N(Cc2ccccc2)[C@@H]1c1ccccc1 (racemic) | Dose-dependent effect |  | inactive |  | Dose-dependent effect | 1.29 |  |  |
| 3.5 |  |  | 3.2 |  | O=C(OCc1ccccc1)[C@]1(c2ccccc2)N=C(c2ccccc2)N(Cc2ccccc2)[C@@H]1c1ccccc1 (racemic) | Dose-dependent effect | 0.54 | inactive | Dose-dependent effect | Dose-dependent effect | 0.51 | 0.77 |  |
| 26.2 |  |  | > 20 | 11.9 | NC(=O)[C@]1(c2ccccc2)N=C(c2ccccc2)N(Cc2ccccc2)[C@@H]1c1ccccc1 (racemic) | Dose-dependent effect | 1.55 | inactive |  | Dose-dependent effect | 1.668 | 1.08 |  |
| 4.59 |  |  |  | 2.47 | c1ccc(CN2C(c3ccccc3)=N[C@H](c3ccccc3)[C@H]2c2ccccc2)cc1 (racemic) | Dose-dependent effect | 0.66 | inactive | Dose-dependent effect | Dose-dependent effect | 0.39 |  |  |
| 11 |  |  |  | 2.4 | c1ccc(CN2C(c3ccccc3)=N[C@@H](c3ccccc3)[C@H]2c2ccccc2)cc1 (racemic) | Dose-dependent effect | 1.04 | inactive | Dose-dependent effect | Dose-dependent effect | 0.38 |  |  |
| 7.47 |  |  | 2.79 |  | COC(=O)[C@]1(c2ccccc2)N=C(c2ccccc2)N(Cc2ccccc2)[C@@H]1c1ccccc1 (racemic) | Dose-dependent effect | 0.87 | inactive | Dose-dependent effect | Dose-dependent effect | 0.4761 | 0.446 |  |
|  |  |  |  |  | CCOC(=O)[C@]1(c2ccccc2)N=C(c2ccccc2)N(Cc2ccccc2)[C@@H]1c1ccccc1 (racemic) | Dose-dependent effect | 0.4 | inactive | Dose-dependent effect | Dose-dependent effect |  |  | 0.67 |
| 0.95 |  |  | > 20 | > 20 | O=C(O)[C@]1(c2ccccc2)N=C(c2ccccc2)N(Cc2ccccc2)[C@@H]1c1ccccc1 (racemic; 1) [listing 1 of 2 here] |  |  |  |  |  |  |  |  |
|  |  |  |  |  | O=C(O)[C@]1(c2ccccc2)N=C(c2ccccc2)N(Cc2ccccc2)[C@@H]1c1ccccc1 (racemic; 1) [listing 2 of 2 here] | Dose-dependent effect |  | inactive | Dose-dependent effect | Dose-dependent effect |  |  |  |
|  |  |  |  |  | O=C(O)[C@]1(c2ccccc2)N=C(c2ccccc2)N(Cc2ccccc2)[C@@H]1c1ccccc1 (racemic; 2) | inactive |  | inactive |  |  |  |  |  |
